Read-outs that look alike come from different tables or passages of the source. Non-standard residues stand in square brackets, D forms with d. Residues, ends and D or L forms follow the SMILES beside them. F2Pmp = N[CH](Cc1ccc(C(F)(F)P(=O)(O)O)cc1)C(=O)O
Key:
TC-PTP = target: T1, TC-PTP (Homo sapiens, UniProt P17706); experiment: TC-PTP-catalyzed pNPP hydrolysis inhibition; assay type: biochemical; details: for IC50: pNPP 2 mM, pH 7.0, 25 °C; for fold enhancement relative to parent compound 5: IC50/affinity for TC-PTP versus compound 5
T1 sequence (P17706 1-415): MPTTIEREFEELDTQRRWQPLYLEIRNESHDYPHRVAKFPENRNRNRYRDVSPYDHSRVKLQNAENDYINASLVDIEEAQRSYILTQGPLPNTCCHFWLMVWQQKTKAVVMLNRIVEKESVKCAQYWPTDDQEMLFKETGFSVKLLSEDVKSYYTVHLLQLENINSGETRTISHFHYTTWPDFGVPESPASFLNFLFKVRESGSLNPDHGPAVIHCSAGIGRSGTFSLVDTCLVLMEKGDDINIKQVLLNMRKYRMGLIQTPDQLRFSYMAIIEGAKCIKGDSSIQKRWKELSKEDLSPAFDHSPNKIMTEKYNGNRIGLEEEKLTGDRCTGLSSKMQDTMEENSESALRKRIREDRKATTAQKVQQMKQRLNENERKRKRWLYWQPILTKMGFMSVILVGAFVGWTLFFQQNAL
Procedure, shortened: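 IC50: enzyme added last (10 nM or 0.4 nM final) to 2 mM pNPP (Km) plus varied test compound, 30 min at room temperature, NaOH quench, A405. Reversibility: enzyme preincubated with test compound 30 min before pNPP. Mode/Ki: 0.4 nM enzyme, varied pNPP and inhibitor, kinetic fit.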

[1] = system: tyrosine phosphorylation of EGFR in PTP1B−/− mouse embryo fibroblast cells; experiment: EGF-stimulated EGFR phosphorylation in cells; assay type: cell-based; details: 200 nM
Procedure, shortened: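 PTP1B−/− mouse embryo fibroblasts were given test compound for 2 hr, then EGF 2 ng/mL for 10 min. Lysis in HEPES pH 7.4 buffer with pervanadate, fluoride and protease inhibitors, cleared at 15,000 rpm for 10 min, protein by BCA. EGFR immunoprecipitated from 1 mg lysate (4 °C, 2 h; protein A/G 2 h). SDS-PAGE, anti-pTyr immunoblot, ECL detection.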

| SMILES | IC50 (TC-PTP; read-out: IC50 for TC-PTP) [nM] | fold enhancement relative to parent compound 5 (TC-PTP) [fold] | IC50 (TC-PTP; read-out: IC50 for the TC-PTP-catalyzed reaction) [nM] | effect on EGFR phosphorylation [1] |
| --- | --- | --- | --- | --- |
| O=C(N[C@@H](Cc1ccc(C(F)(F)P(=O)(O)O)cc1)C(=O)O)OCC1c2ccccc2-c2ccccc21 [Fmoc-F2Pmp-OH, reference compound] | 20000 |  |  |  |
| CCc1ccc(C(=O)NCCCCC(NC(=O)C(Cc2ccc(C(F)(F)P(=O)(O)O)cc2)NC(C)=O)C(N)=O)cc1 (stereo not shown) [Compound 6] |  | 12.5 | 160 ± 20 |  |
| CCc1ccc(C(=O)NCCCCC(NC(=O)C(Cc2ccccc2)NC(=O)C(Cc2ccccc2)NC(=O)COC2CC(C)CCC2C(C)C)C(N)=O)cc1 (stereo not shown) [Compound 9] | > 1000 |  |  | no effect |
| CCc1ccc(C(=O)NCCCCC(NC(=O)C(Cc2ccc(C(F)(F)P(=O)(O)O)cc2)NC(=O)C(Cc2ccccc2)NC(C)=O)C(N)=O)cc1 (stereo not shown) [Compound 7] |  | 77 |  |  |
| CC(=O)NCCCCC(NC(=O)C(Cc1ccc(C(F)(F)P(=O)(O)O)cc1)NC(C)=O)C(N)=O (stereo not shown) [Compound 5] (Ac-[F2Pmp]-Lys(Ac)-NH2; configuration not given here) | 2000 |  |  |  |
